pEC50, pIC50, pKd: −log10 of the molar value. Calls of active or inactive are those of the source. The calls are words filed in the database; no cut-off is given here.
Experiments:
[1] = Cytotoxicity against mouse MNMCA1 cells assessed as cell survival preincubated for 24 hrs with compound further incubated for 48 hrs in drug free medium by MTT assay; format: functional, cell-based
Method in brief: (§1)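 Exponentially growing cells seeded and treated 24 h after seeding with increasing concentrations for 24 h. Cells then recovered 48 h in drug-free medium. MTT added for 1 h at 37 °C, formazan dissolved in DMSO, absorbance read at 540 nm. IC50 from linear regression. Means ± SEM of two independent experiments in triplicate.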

Quadruplex DNA [2] = assay: Stabilization of human Tel26 G4 quadruplex DNA assessed as thermal stability by measuring difference in melting temperature t1/2 by circular dichroism spectroscopy; format: nucleic-acid assay
Quadruplex DNA [3] = assay: Stabilization of c-kit1 G4 quadruplex d(DNA AGGGAGGGCGCTGGGAGGAGGG) DNA (unknown origin) assessed as thermal stability by measuring difference in melting temperature t1/2 by circular dichroism spectroscopy (reference value: 54 +/- 0.5 degC); format: nucleic-acid assay
Quadruplex DNA [4] = assay: Stabilization of c-kit2 G4 quadruplex d(CGGGCGGGCGCTAGGGAGGGT) DNA (unknown origin) assessed as thermal stability by measuring difference in melting temperature t1/2 by circular dichroism spectroscopy (reference value: 61.5 +/- 0.5 degC); format: nucleic-acid assay
Quadruplex DNA [5] = assay: Stabilization of c-myc G4 quadruplex d(TTAGGGTTAGGGTTAGGGTTAGGGTT) DNA (unknown origin) assessed as thermal stability by measuring difference in melting temperature t1/2 by circular dichroism spectroscopy (reference value: 72 +/- 0.5 degC); format: nucleic-acid assay
[6] = Stabilization of d(CGC GAA TTC GCG TIT CGC GAA TTC GCG) DNA hairpin (unknown origin) assessed as thermal stability by measuring difference in melting temperature t1/2 by circular dichroism spectroscopy (reference value: 75.4 +/- 0.2 degC)
Method in brief: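 CD melting of 15 μM annealed hairpin duplex in 5 mM K phosphate pH 7.0 with 20 mM KCl, with or without ligand at 2 molar equiv added to the folded DNA. The signal was followed at 252 nm from 20 to 100 °C at 1 °C/min, with T1/2 taken from a curve fit. ΔT1/2 is relative to DNA alone; duplicate runs, averaged.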

[7] = Stabilization of F-c-kit1-T (unknown origin) assessed as difference in melting temperature t1/2 in presence of d(CGC GAA TTC GCG TIT CGC GAA TTC GCG) DNA hairpin (unknown origin) measured at 1:15 G4 to hairpin DNA ratio by FRET assay
Method in brief: (§2)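 FRET melting of 0.2 μM prefolded FAM/TAMRA dual-labelled c-kit1 G4 in 5 mM K phosphate pH 7.0 with 20 mM KCl. Ligand was added at 2 molar equiv, with unlabelled hairpin competitor at 3 or 10 μM final (15 or 50 equiv relative to G4). FAM emission was read at 520 nm (excitation 492 nm) while heating at 0.2 °C/min over 15–90 °C. ΔT1/2 is relative to no ligand; at least duplicate, averaged.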

[8] = Stabilization of F-c-kit1-T (unknown origin) assessed as difference in melting temperature t1/2 in presence of d(CGC GAA TTC GCG TIT CGC GAA TTC GCG) DNA hairpin (unknown origin) measured at 1:50 G4 to hairpin DNA ratio by FRET assay; method in brief: as §2
Quadruplex DNA [9] = assay: Stabilization of F-c-kit1-T quadruplex DNA (unknown origin) by measuring difference in melting temperature t1/2 by FRET assay; format: nucleic-acid assay
Method in brief: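 FRET melting of 0.2 μM prefolded FAM/TAMRA-labelled c-kit1 in 5 mM potassium phosphate pH 7.0 with 20 mM KCl, with ligand at 2 molar equiv. Unlabelled hairpin competitor added at 3 or 10 μM (15 or 50 equiv). FAM emission at 520 nm (excitation 492 nm) followed from 15 to 90 °C at 0.2 °C/min. ΔT1/2 versus no ligand. At least duplicate.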

Quadruplex DNA [10] = assay: Displacement of thiazole orange from c-kit1 G4 quadruplex d(DNA AGGGAGGGCGCTGGGAGGAGGG) DNA (unknown origin) assessed as relative affinity by fluorescent intercalator displacement assay; format: nucleic-acid assay
Method in brief: (§3)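 G4 DNA at 0.25 μM with 0.5 μM thiazole orange in 5 mM potassium phosphate pH 7.0 containing 20 mM KCl (LiCl for c-myc), 20 °C. Ligand titrated from 0.5 to 20 molar equiv with 3 min equilibration per addition. Excitation 485 nm, emission 500–650 nm. %displacement = 100 − (F/F0×100); DC50 is the concentration displacing 50% TO. Duplicate titrations.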

Quadruplex DNA [11] = assay: Displacement of thiazole orange from c-kit2 G4 quadruplex d(CGGGCGGGCGCTAGGGAGGGT) DNA (unknown origin) assessed as relative affinity by fluorescent intercalator displacement assay; format: nucleic-acid assay; method in brief: as §3
Quadruplex DNA [12] = assay: Displacement of thiazole orange from c-myc G4 quadruplex d(TTAGGGTTAGGGTTAGGGTTAGGGTT) DNA (unknown origin) assessed as relative affinity by fluorescent intercalator displacement assay; format: nucleic-acid assay; method in brief: as §3
Quadruplex DNA [13] = assay: Binding affinity to c-kit1 G4 quadruplex d(DNA AGGGAGGGCGCTGGGAGGAGGG) DNA (unknown origin) assessed as dissociation constant by Microscale thermophoresis analysis; format: nucleic-acid assay
Method in brief: (§4)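 MST with Cy5.5-labelled G4 oligonucleotide held at 20 nM, folded in 5 mM potassium phosphate pH 7.0 with 20 mM KCl plus 0.1% Tween. Ligand in 1:2 serial dilution mixed 1:1 with DNA, 20% DMSO final. Kd taken from binding curves.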

Quadruplex DNA [14] = assay: Binding affinity to c-kit2 G4 quadruplex d(CGGGCGGGCGCTAGGGAGGGT) DNA (unknown origin) assessed as dissociation constant by Microscale thermophoresis analysis; format: nucleic-acid assay; method in brief: as §4
Quadruplex DNA [15] = assay: Binding affinity toc-myc G4 quadruplex d(TTAGGGTTAGGGTTAGGGTTAGGGTT) DNA (unknown origin) assessed as dissociation constant by Microscale thermophoresis analysis; format: nucleic-acid assay; method in brief: as §4
U2OS [16] = assay: Cytotoxicity against human U2OS cells assessed as cell survival preincubated for 24 hrs with compound further incubated for 48 hrs in drug free medium by MTT assay; format: functional, cell-based; method in brief: as §1
Quadruplex DNA [17] = assay: Stabilization of G4 quadruplex DNA in human U2OS cells assessed as BG4 foci formation by measuring fold increase in G4 structure at 10 uM by immunofluorescence microscopy; format: cell-based
Method in brief: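 U2OS cells on coverslips treated for […]. Fixed in methanol/acetic acid 3:1, permeabilized with 0.1% Triton X-100, blocked in 2% milk. Stained with 0.5 μg BG4 for 2 h, then anti-FLAG and Alexa Fluor 488 secondary. Signal quantified as fold over untreated.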

U2OS [18] = assay: Induction of DNA damage in human U2OS cells assessed as increase in gammaH2AX phosphorylation at S139 incubated for 24 hrs by immunofluorescence microscopy; format: functional, cell-based; conditions: read-out: IC50 (the source's name)
Method in brief: (§5)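 U2OS cells treated 24 h. Fixed with 4% formaldehyde, permeabilized with 0.5% Triton X-100, blocked with 8% BSA, stained with anti-γH2AX (1:500) and Alexa Fluor 594 secondary, DAPI counterstain. Fluorescence microscopy signal quantified as fold over untreated.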

[19] = Genotoxicity in mouse MNMCA1 cells assessed as induction of micronuclei formation measured after 24 hrs by DAPI staining based analysis; format: toxicity, cell-based; conditions: mnmca1, 24 h
MNMCA1 = assay: Activation of IFN-beta in mouse MNMCA1 cells at 15 to 30 uM pretreated for 24 hrs followed by 48 hrs of drug recovery by ELISA; format: functional, cell-based; conditions: dose 15-30 µM, time 72.0 hrs
Method in brief: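 MNMCA1 cells treated 24 h with compound at 15 or 30 μM, then 48 h recovery in fresh drug-free medium. IFN-B protein measured by ELISA in collected culture supernatants.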

U2OS [20] = assay: Induction of DNA damage in human U2OS cells assessed as fold increase in gammaH2AX phosphorylation at […] by measuring fold change at 10 uM incubated for 24 hrs by immunofluorescence microscopy; format: functional; method in brief: as §5
[21] = Genotoxicity in mouse MNMCA1 cells assessed as induction of micronuclei formation at 5 uM incubated for 24 hrs by measuring fold change by DAPI staining based analysis; format: toxicity, cell-based; conditions: mnmca1, 24 h

Row | SMILES | pIC50 [1] | ΔTm (Quadruplex DNA [2]) [°C] | ΔTm (Quadruplex DNA [3]) [°C] | ΔTm (Quadruplex DNA [4]) [°C] | ΔTm (Quadruplex DNA [5]) [°C] | ΔTm [6] [°C] | ΔTm [7] [°C] | ΔTm [8] [°C] | ΔTm (Quadruplex DNA [9]) [°C] | pKd (Quadruplex DNA [13]) | pKd (Quadruplex DNA [14]) | pKd (Quadruplex DNA [15]) | pIC50 (U2OS [16]) | pEC50 (U2OS [18]) | fold change (FC) (U2OS [20]) | fold change (FC) [21] | further results
1 | Cc1ccc(-c2nc3ccn4c(/C=N/NC(=N)N)c(-c5ccccc5)nc4n3c2/C=N/NC(=N)N)cc1 | 4.41 | 4.8 | 18.2 | > 30 | 16.9 | 1.3 | 22.2 | 19.2 | 25.4 | 7.52 | 7.40 | 5.82 | 4.33 | 4.34 |  |  | pIC50 (Quadruplex DNA [10]): 5.85; pIC50 (Quadruplex DNA [11]): 5.85; pIC50 (Quadruplex DNA [12]): 5.80; fold change (FC) (Quadruplex DNA [17]): 2.4; fold change (FC) [19]: 0.4; Activity (MNMCA1): Active
2 | N=C(N)N/N=C/c1c(-c2ccccc2)nc2ccn3c(CO)c(-c4ccccc4)nc3n12 | 4.45 | 1.8 | 9.7 | 18.6 | 2.8 | 2.3 | 11.1 | 12.1 | 10 | 5.70 | 5.89 | 5.10 | 4.84 | 4.85 | 2.32 | 2.5 | 
3 | OCc1c(-c2ccccc2)nc2n1ccc1nc(-c3ccccc3)c(/C=N/NC3=NCCN3)n12 | 4.92 | 2 | 7.1 | 14.7 | 1.7 | 1.3 | 7.8 | 8.4 | 8 | 5.10 | 5.60 | 4.43 | 4.61 | 4.62 | 1.55 | 2.5 | 

From ChEMBL document CHEMBL5126632, “Balancing Affinity, Selectivity, and Cytotoxicity of Hydrazone-Based G-Quadruplex Ligands for Activation of Interferon β Genes in Cancer Cells” (J Med Chem, 2022)
